According to ChEMBL document CHEMBL1125658, “Synthesis and properties of some peptide analogues of actinomycin D” (1991):
Converted amounts (≈) assume the structure as drawn. Starred links: 1 amine or outer side, 2 acyl side, 3 side chain; linkers in the order of their positions; H or OH if unused. Positions of bridges follow the written chain, without caps; N, C: chain ends. Non-standard residues stand in square brackets, D forms with d. Residues, ends and D or L forms follow the SMILES beside them. Chains are numbered I, II in the order given. Actinocin(1to9) = Cc1c2oc3c(C)ccc(C(=O)[*:2])c3nc-2c(C(=O)[*:1])c(N)c1=O; NMeV = CN[C@H](C(=O)O)C(C)C; Sar = CNCC(=O)O

Key:
Type in all cases: functional
Staphylococcus aureus = experiment: Compound was tested for its antibacterial activity against Staphylococcus aureus
How it was run: (§1)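 Overnight culture in trypticase soy broth at 37 °C, 0.1 mL subcultured into 50 mL fresh TSB and grown 8 h. Then 0.1 mL of the rapidly growing culture was diluted into a further 50 mL TSB. 0.1 mL of this dilution inoculated into 2 mL TSB per tube for MIC determination.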

Bacillus subtilis = experiment: Compound was tested for its antibacterial activity against Bacillus subtilis; how it was run: as §1
Mus musculus = experiment: Compound was tested in vivo for its antitumor activity against B16 melanocarcinoma in mice by determining its median survival time at dose of 0.256 mg/Kg

## Cc1c2oc3c(C)ccc(C(=O)N[C@@H]4C(=O)N[C@H](C(C)C)C(=O)N5CCC[C@H]5C(=O)N(C)CC(=O)N(C)[C@@H](C(C)C)C(=O)O[C@@H]4C)c3nc-2c(C(=O)N[C@@H]2C(=O)N[C@H](C(C)C)C(=O)N3CCC[C@H]3C(=O)N(C)CC(=O)N(C)[C@@H](C(C)C)C(=O)O[C@@H]2C)c(N)c1=O [DACTINOMYCIN] (I: T[dV]P[Sar][NMeV] / II: T[dV]P[Sar][NMeV]; ester I:1-I:C, II:1-II:C; linker I:N-II:N via Actinocin(1to9))
Staphylococcus aureus
  MIC: 0.25 µg/mL (≈ 0.199 µM)
Bacillus subtilis
  MIC: 0.09 µg/mL (≈ 0.0717 µM)
Mus musculus
  T/C: 165

## Cc1c2oc3c(C)ccc(C(=O)N[C@@H]4C(=O)N[C@H](C(C)C)C(=O)N5CCC[C@H]5C(=O)N(C)CC(=O)N(C)[C@@H](CC(C)C)C(=O)O[C@@H]4C)c3nc-2c(C(=O)N[C@@H]2C(=O)N[C@H](C(C)C)C(=O)N3CCC[C@H]3C(=O)N(C)CC(=O)N(C)[C@@H](CC(C)C)C(=O)O[C@@H]2C)c(N)c1=O
Staphylococcus aureus
  MIC: 0.5 µg/mL (≈ 0.39 µM)
Bacillus subtilis
  MIC: 0.2 µg/mL (≈ 0.156 µM)
